ChEMBL document CHEMBL3526107, “In vivo-formed versus preformed metabolite kinetics of trans-resveratrol-3-sulfate and trans-resveratrol-3-glucuronide” (Drug Metab Dispos, 2012)

Legend:
Type in all cases: ADME, organism-based
[1] = Clearance in C57BL/6 mouse at 15 mg/kg administered intraarterially by LC-MS/MS analysis; parameters: dose 15 mg/kg, route intra-arterial; details: in vivo
Summary of the method: (§1)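 Male C57BL/6 mice (20–25 g), fasted for the first 10 h of sampling. Single 15 mg/kg bolus in 20% 2-hydroxypropyl-β-cyclodextrin in saline via carotid artery cannula. Serial 20 µl blood draws from 2.5 to 600 min, plus 24 h; n = 5. Plasma is methanol-precipitated (acetaminophen IS) and run on negative-ESI LC-MS/MS. Noncompartmental analysis: linear trapezoidal AUC, Cl = Dose/AUC0-inf, Vss = Cl×MRT, t1/2 = 0.693/k.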

[2] = Terminal half life in C57BL/6 mouse at 15 mg/kg administered intraarterially by LC-MS/MS analysis; parameters: dose 15 mg/kg, route intra-arterial; details: in vivo, read-out: beta t1/2; summary of the method: as §1
[3] = Tmax in C57BL/6 mouse at 15 mg/kg administered intraarterially by LC-MS/MS analysis; parameters: dose 15 mg/kg, route intra-arterial; details: in vivo; summary of the method: as §1
[4] = Cmax in C57BL/6 mouse at 15 mg/kg administered intraarterially by LC-MS/MS analysis; parameters: dose 15 mg/kg, route intra-arterial; details: in vivo; summary of the method: as §1
[5] = AUC (0 to infinity) in C57BL/6 mouse at 15 mg/kg administered intraarterially by LC-MS/MS analysis; parameters: time infinity, dose 15 mg/kg, route intra-arterial; details: plasma; summary of the method: as §1
[6] = Volume of distribution at steady state in C57BL/6 mouse at 15 mg/kg administered intraarterially by LC-MS/MS analysis; parameters: dose 15 mg/kg, route intra-arterial; details: in vivo, read-out: Vdss; summary of the method: as §1
[7] = AUC (0 to t) in C57BL/6 mouse at 15 mg/kg administered intraarterially by LC-MS/MS analysis; parameters: dose 15 mg/kg, route intra-arterial; details: plasma; summary of the method: as §1
[8] = AUC (0 to infinity) in C57BL/6 mouse at 3.5 mg/kg administered intraarterially by LC-MS/MS analysis; parameters: time infinity, dose 3.5 mg/kg, route intra-arterial; details: plasma
Summary of the method: (§2)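 Single 3.5 mg/kg intraarterial bolus in saline via carotid cannula to fasted male C57BL/6 mice; n = 4. Blood (20 µl) is drawn serially over 2.5–600 min and at 24 h. Plasma with ascorbic acid is precipitated with methanol containing acetaminophen IS, then quantified by negative-mode LC-MS/MS. Noncompartmental parameters: trapezoidal AUC, Cl = Dose/AUC0-inf, Vss = Cl×MRT0-inf, t1/2 = 0.693/terminal slope.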

[9] = AUC (0 to t) in C57BL/6 mouse at 3.5 mg/kg administered intraarterially by LC-MS/MS analysis; parameters: dose 3.5 mg/kg, route intra-arterial; details: plasma; summary of the method: as §2
[10] = Tmax in C57BL/6 mouse at 3.5 mg/kg administered intraarterially by LC-MS/MS analysis; parameters: dose 3.5 mg/kg, route intra-arterial; details: in vivo; summary of the method: as §2
[11] = Clearance in C57BL/6 mouse at 3.5 mg/kg administered intraarterially by LC-MS/MS analysis; parameters: dose 3.5 mg/kg, route intra-arterial; details: in vivo; summary of the method: as §2
[12] = Volume of distribution at steady state in C57BL/6 mouse at 3.5 mg/kg administered intraarterially by LC-MS/MS analysis; parameters: dose 3.5 mg/kg, route intra-arterial; details: in vivo, read-out: Vdss; summary of the method: as §2
[13] = Terminal half life in C57BL/6 mouse at 3.5 mg/kg administered intraarterially by LC-MS/MS analysis; parameters: dose 3.5 mg/kg, route intra-arterial; details: in vivo, read-out: beta t1/2; summary of the method: as §2
[14] = Cmax in C57BL/6 mouse at 3.5 mg/kg administered intraarterially by LC-MS/MS analysis; parameters: dose 3.5 mg/kg, route intra-arterial; details: in vivo; summary of the method: as §2
[15] = Volume of distribution at steady state in C57BL/6 mouse at 5 mg/kg administered intraarterially by LC-MS/MS analysis; parameters: dose 5 mg/kg, route intra-arterial; details: in vivo, read-out: Vdss
Summary of the method: (§3)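 Carotid-cannulated male C57BL/6 mice, food withheld for the first 10 h, dosed at 5 mg/kg intraarterially in saline; n = 4. Serial plasma samples taken 2.5–600 min are analysed by LC-MS/MS in negative ESI mode after methanol precipitation with acetaminophen as IS. Noncompartmental analysis uses linear trapezoidal AUC, with Cl = Dose/AUC0-inf, Vss = Cl×MRT, and t1/2 = 0.693/k.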

[16] = Tmax in C57BL/6 mouse at 5 mg/kg administered intraarterially by LC-MS/MS analysis; parameters: dose 5 mg/kg, route intra-arterial; details: in vivo; summary of the method: as §3
[17] = AUC (0 to infinity) in C57BL/6 mouse at 5 mg/kg administered intraarterially by LC-MS/MS analysis; parameters: time infinity, dose 5 mg/kg, route intra-arterial; details: plasma; summary of the method: as §3
[18] = AUC (0 to t) in C57BL/6 mouse at 5 mg/kg administered intraarterially by LC-MS/MS analysis; parameters: dose 5 mg/kg, route intra-arterial; details: plasma; summary of the method: as §3
[19] = Clearance in C57BL/6 mouse at 5 mg/kg administered intraarterially by LC-MS/MS analysis; parameters: dose 5 mg/kg, route intra-arterial; details: in vivo; summary of the method: as §3
[20] = Cmax in C57BL/6 mouse at 5 mg/kg administered intraarterially by LC-MS/MS analysis; parameters: dose 5 mg/kg, route intra-arterial; details: in vivo; summary of the method: as §3
[21] = Terminal half life in C57BL/6 mouse at 5 mg/kg administered intraarterially by LC-MS/MS analysis; parameters: dose 5 mg/kg, route intra-arterial; details: in vivo, read-out: beta t1/2; summary of the method: as §3

## Oc1ccc(/C=C/c2cc(O)cc(O)c2)cc1 [RESVERATROL]
[1]
  clearance: 119 mL/min/kg
[2]
  half-life: 3.18 h
[3]
  Tmax: 2.5 min
[4]
  Cmax: 15.3 µM
[5]
  AUC(0-inf): 9.85 µM·h
[6]
  Vd: 37.6 L/kg
[7]
  AUC(0-t): 8.5 µM·h

## O=C(O)[C@H]1O[C@@H](Oc2cc(O)cc(/C=C/c3ccc(O)cc3)c2)[C@H](O)[C@@H](O)[C@@H]1O
[8]
  AUC(0-inf): 11.8 µM·h
[9]
  AUC(0-t): 10.8 µM·h
[10]
  Tmax: 2.5 min
[11]
  clearance: 13.8 mL/min/kg
[12]
  Vd: 4.55 L/kg
[13]
  half-life: 4.54 h
[14]
  Cmax: 27.8 µM

## O=S(=O)(O)Oc1cc(O)cc(/C=C/c2ccc(O)cc2)c1
[15]
  Vd: 6.37 L/kg
[16]
  Tmax: 2.5 min
[17]
  AUC(0-inf): 4.26 µM·h
[18]
  AUC(0-t): 4.05 µM·h
[19]
  clearance: 76.3 mL/min/kg
[20]
  Cmax: 14.8 µM
[21]
  half-life: 2.13 h
